One compound from ChEMBL document CHEMBL3526139, “Clinical pharmacokinetics, metabolism, and drug-drug interaction of carfilzomib” (Drug Metab Dispos, 2013) can be followed below.

pKi: −log10 of the molar value.

One data set has as its system Plasma. Put plainly: Drug metabolism in plasma of iv dosed human patient with relapsed and refractory hematological malignancies assessed as morpholino-hPhe metabolite formation administered on days 1, 2, 8, 9, 15 and 16 of 28-day cycle over 2 to 10 mins by LC-MS/MS analysis. It counts as ADME, organism-based. As to conditions: in vivo; call rule not given here.
Data set [1] is described as follows: Half life in human patient with relapsed solid tumor at 20 mg/m'2, iv administered on days 1, 2, 8, 9, 15 and 16 of 28-day cycle over 2 to 10 mins measured on day 1 of cycle 1 by LC-MS/MS analysis. The class given is ADME, organism-based. As to conditions: in vivo. In outline: (§1)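 Patients with relapsed solid tumors (n=3) received carfilzomib IV at 20 mg/m2. Plasma was sampled on Days 1 and 16 of Cycle 1 before dosing, at end of administration, and at 5, 15, 30 min and 1, 2, 4 h after. Samples underwent solid phase extraction and LC-MS/MS with d10-carfilzomib internal standard over 0.100–200 ng/mL. Parameters were derived noncompartmentally (constant IV infusion model) from actual elapsed time from infusion start.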

Data set [2] in a line: AUC last in human patient with relapsed solid tumor at 20 mg/m'2, iv administered on days 1, 2, 8, 9, 15 and 16 of 28-day cycle over 2 to 10 mins measured on day 16 of cycle 1 by LC-MS/MS analysis. The class given is ADME, organism-based. More on the design: route intravenous, time 0 - last. The following applies: plasma. In outline:
as §1

A short description of data set [3]: Cmax in human patient with relapsed solid tumor at 20 mg/m'2, iv administered on days 1, 2, 8, 9, 15 and 16 of 28-day cycle over 2 to 10 mins measured on day 16 of cycle 1 by LC-MS/MS analysis. The class given is ADME, organism-based. Details: route intravenous. The following applies: in vivo. In outline: as §1
A short description of data set [4]: Drug metabolism in pooled human hepatocytes assessed as disapperance rate at 1 uM by LC-MS/MS analysis. It counts as ADME, cell-based, Hepatocyte. In outline: (§2)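 Pooled human hepatocytes in suspension (~0.5 x 10^6 viable cells/mL) were incubated with 1 µM carfilzomib at 37°C under 5% CO2, with or without isoform-selective CYP chemical inhibitors. Reactions were quenched with acetonitrile at 0, 15, 30, 60 and 120 min. Carfilzomib was quantified by non-validated LC-MS/MS after protein precipitation.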

Data set [5] in a line: Drug excretion in urine of iv dosed human patient with relapsed and refractory hematological malignancies assessed as morpholino-hPhe-Leu metabolite formation administered on days 1, 2, 8, 9, 15 and 16 of 28-day cycle over 2 to 10 mins by LC-MS/MS analysis. It counts as ADME, organism-based. The following applies: in vivo.
A short description of data set [6]: Drug excretion in urine of iv dosed human patient with relapsed and refractory hematological malignancies assessed as morpholino-hPhe metabolite formation administered on days 1, 2, 8, 9, 15 and 16 of 28-day cycle over 2 to 10 mins by LC-MS/MS analysis. The class given is ADME, organism-based. The following applies: in vivo.
Data set [7] deals with CYP3A. In words: Decrease in CYP3A gene expression in human hepatocytes at 2.5 uM after 3 days by qPCR analysis. The class given is ADME, cell-based, Hepatocyte. In outline: (§3)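 Hepatocytes were treated 3 days with carfilzomib (0.1–2.5 µM) or 0.08% DMSO, renewed daily. CYP3A mRNA was measured in 3 donors and CYP1A2 mRNA in one additional donor, both by qPCR. Values are triplicate means relative to DMSO.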

A further data set deals with CYP1A2. Put plainly: Decrease in CYP1A2 gene expression in human hepatocytes at 2.5 uM after 3 days by qPCR analysis. The class given is ADME, cell-based, Hepatocyte. Summed up: as §3
(In qPCR the cycle at which signal appears reflects the starting amount.)

Data set [8] has as its target CYP3A (Homo sapiens, UniProt P08684+P20815+P24462+Q9HB55). Put plainly: Time-dependent inhibition of CYP3A in human liver microsomes assessed as midazolam 1'-hydroxylation using midazolam as substrate by LC-MS/MS analysis. It counts as ADME. The following applies: probe midazolam (1'-hydroxylation). In outline: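 Pooled HLM (16 donors, mixed sex), 37°C, duplicate. IC50: carfilzomib 0.01–10 µM preincubated 30 min, then midazolam near Km (3.8 µM) at 0.05 mg/mL protein, 5 min, LC-MS/MS, relative to 0.5% acetonitrile control. KI/kinact: 0–8 µM preincubated 0–30 min with 1.25 mg/mL HLM plus NADPH-generating system, diluted 25-fold, midazolam 40 µM for 5 min.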
In general terms: Liver microsomes are vesicles of endoplasmic reticulum, rich in cytochrome P450 enzymes.

The target of data set [9] is T1, Cytochrome P450 3A (Homo sapiens, UniProt P08684+P20815+Q9HB55+P24462). In words: Decrease in CYP3A activity in human hepatocytes assessed as 6-betahydroxytestosterone formation using testosterone as substrate incubated for 3 days prior to substrate challenge for 30 mins by LC-MS/MS analysis. The class given is ADME, cell-based, Hepatocyte. The following applies: 0.5 h. Summed up:
(§4)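 Hepatocytes from 3 donors were plated on collagen I and cultured 2 days, then treated 3 days with carfilzomib (0.1–2.5 µM), 0.08% DMSO, rifampicin 20 µM or β-naphthoflavone 20 µM, renewed daily. Cells were then incubated in serum-free medium in triplicate with testosterone 200 µM (CYP3A, 30 min, 6β-hydroxytestosterone) or phenacetin 100 µM (CYP1A2, 60 min, acetaminophenol). Products were measured by LC-MS/MS and expressed relative to DMSO.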

A further data set has as its target Cytochrome P450 3A4 (Homo sapiens, UniProt P08684). Put plainly: Decrease in CYP3A4 activity in human hepatocytes assessed as 6-betahydroxytestosterone formation using testosterone as substrate at 2.5 uM incubated for 3 days prior to substrate challenge for 30 mins by LC-MS/MS analysis. As to conditions: 0.5 h. It counts as ADME, cell-based, Hepatocyte. Summed up: as §4

The target in a further data set is T2, Cytochrome P450 1A2 (Homo sapiens, UniProt P05177).
T2 sequence (P05177 whole entry): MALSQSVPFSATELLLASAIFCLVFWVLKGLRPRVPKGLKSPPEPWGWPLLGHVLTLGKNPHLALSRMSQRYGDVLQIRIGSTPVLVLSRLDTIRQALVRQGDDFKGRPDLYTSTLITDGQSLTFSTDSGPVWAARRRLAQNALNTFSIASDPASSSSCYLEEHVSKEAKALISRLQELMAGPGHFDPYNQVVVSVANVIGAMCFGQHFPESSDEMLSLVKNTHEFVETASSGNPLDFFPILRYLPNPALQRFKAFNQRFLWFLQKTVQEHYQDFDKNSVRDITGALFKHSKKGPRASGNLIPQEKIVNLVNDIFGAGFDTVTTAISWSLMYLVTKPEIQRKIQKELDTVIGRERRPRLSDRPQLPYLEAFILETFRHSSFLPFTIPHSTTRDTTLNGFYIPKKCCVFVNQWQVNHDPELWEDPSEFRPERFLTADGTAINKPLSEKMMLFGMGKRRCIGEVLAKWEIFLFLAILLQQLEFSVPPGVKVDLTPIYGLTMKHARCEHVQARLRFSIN
In words: Decrease in CYP1A2 activity in human hepatocytes assessed as acetaminophenol formation using phenacetin as substrate at 2.5 uM incubated for 3 days prior to substrate challenge for 60 mins by LC-MS/MS analysis. It counts as ADME, cell-based, Hepatocyte. The following applies: 1 h. Summed up: as §4

For another data set, the system named is Hepatocyte. In words: Cytotoxicity against human hepatocytes assessed as cell viability by MTT assay. It counts as cell-based. Summed up: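 MTT viability assay in cultured human hepatocytes from 3 donors after 3 days of carfilzomib exposure (0.1, 0.5, 2.5 µM) with daily medium and compound renewal. Solvent control was 0.08% DMSO.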
(Tetrazolium assays rely on reduction of a dye to a coloured formazan, in cell work by metabolically active cells.)

The target of data set [10] is T1, Cytochrome P450 3A. Put plainly: Drug metabolism in pooled human hepatocytes assessed as disapperance rate at 1 uM by LC-MS/MS analysis in presence of 10 uM CYP3A inhibitor ketoconazole. The class given is ADME, cell-based, Hepatocyte. Summed up: as §2
A further data set addresses Cytochrome P450 2D6 (Homo sapiens, UniProt P10635). Put plainly: Drug metabolism in pooled human hepatocytes assessed as disapperance rate at 1 uM by LC-MS/MS analysis in presence of 10 uM CYP2D6 inhibitor quinidine. The class given is ADME, cell-based, Hepatocyte. In outline: as §2

Sequence of Cytochrome P450 3A4 (P08684 whole entry): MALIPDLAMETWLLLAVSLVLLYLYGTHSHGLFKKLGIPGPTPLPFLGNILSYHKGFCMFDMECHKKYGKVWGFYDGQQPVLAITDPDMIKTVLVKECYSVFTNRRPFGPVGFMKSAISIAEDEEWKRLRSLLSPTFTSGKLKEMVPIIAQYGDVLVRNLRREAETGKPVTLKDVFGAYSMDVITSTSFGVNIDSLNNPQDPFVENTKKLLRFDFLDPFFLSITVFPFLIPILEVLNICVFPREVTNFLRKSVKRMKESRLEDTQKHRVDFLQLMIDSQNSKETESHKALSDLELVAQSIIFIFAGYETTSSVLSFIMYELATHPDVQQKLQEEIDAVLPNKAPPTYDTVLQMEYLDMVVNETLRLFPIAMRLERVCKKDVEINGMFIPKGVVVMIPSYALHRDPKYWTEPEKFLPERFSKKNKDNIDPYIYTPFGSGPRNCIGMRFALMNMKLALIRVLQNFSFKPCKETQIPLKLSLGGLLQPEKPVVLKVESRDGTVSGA
Sequence of Cytochrome P450 2D6 (P10635 whole entry): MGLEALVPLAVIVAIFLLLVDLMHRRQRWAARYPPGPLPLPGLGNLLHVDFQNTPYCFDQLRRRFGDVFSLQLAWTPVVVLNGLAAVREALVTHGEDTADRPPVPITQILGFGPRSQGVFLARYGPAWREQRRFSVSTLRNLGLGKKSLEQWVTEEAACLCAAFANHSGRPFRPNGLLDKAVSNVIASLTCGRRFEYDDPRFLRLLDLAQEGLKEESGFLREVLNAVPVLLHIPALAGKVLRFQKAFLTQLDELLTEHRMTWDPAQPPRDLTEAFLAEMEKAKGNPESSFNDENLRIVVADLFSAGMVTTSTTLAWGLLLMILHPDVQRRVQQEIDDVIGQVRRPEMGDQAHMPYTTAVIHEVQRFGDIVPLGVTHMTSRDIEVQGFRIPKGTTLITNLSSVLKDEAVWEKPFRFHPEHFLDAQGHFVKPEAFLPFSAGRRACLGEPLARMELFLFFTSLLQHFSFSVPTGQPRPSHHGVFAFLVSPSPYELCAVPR

As a reminder, the half-life is how long it takes for the measured level to halve. One may read the AUC(0-t) as exposure summed from dosing to a finite time, without extrapolation to infinity. Low readings indicate less exposure, high ones more exposure. The term Cmax denotes the peak of the concentration-time curve. As a reminder, the inhibition is the drop in the measured response relative to a control, in per cent. A high value points to a strong effect. What is called pKi is the Ki on a negative log10 scale, so that one unit is a factor of ten. As a reminder, the kinact is the maximal first-order rate at which the target is inactivated. Take `CC(C)C[C@H](NC(=O)[C@H](CCc1ccccc1)NC(=O)CN1CCOCC1)C(=O)N[C@@H](Cc1ccccc1)C(=O)N[C@@H](CC(C)C)C(=O)[C@@]1(C)CO1` [CARFILZOMIB]: the Drug metabolism result with Plasma is “metabolite_detected”; in data set [4] it was 0.015 min⁻¹; at Cytochrome P450 3A [10], 0.012 min⁻¹; at Cytochrome P450 2D6, 0.013 min⁻¹. In data set [1], this compound gave a half-life of 1 h. This compound also registered an AUC(0-t) in data set [2] of 301 ng·h/mL. The compound also registered a Cmax in [3] of 3710 ng/mL. Further, the Drug excretion entry in data set [5] and in data set [6] was “metabolite_detected” each time. Besides, the inhibition at 72 h, 2.5 µM is above 95% in the data set with CYP3A [7] and 40% in the data set with CYP1A2. Also, the pKi at CYP3A [8] was 4.96. In addition, the kinact at CYP3A [8] is 0.00167 s⁻¹. Besides, the entries for the “inhibition (INH)” value at Cytochrome P450 3A [9], at Cytochrome P450 3A4 and on Cytochrome P450 1A2 were “Dose-dependent effect”, 45% and “Dose-dependent effect”, respectively. Moreover, the Activity entry in the data set with Hepatocyte was “Non-toxic”.
